Results reported in paper PMC2034471 (Nucleic Acids Research, 2007).

How the values were obtained:
[1] = test system: histone H3; conditions: GST fusion; ref [16],[32]; cited from earlier work
[2] = aggregation / stability of Rad9 fragments in solution; format: physicochemical
[3] = test system: 35 bp ds with a 3′ terminal biotin; test: EMSA, 35 bp ds DNA with one 3′ terminal biotin; format: binding
Summary of the method: (§1)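 35-mer substrates (ss, GT mismatch, nick, gap, 3′-biotinylated duplex) made by annealing oligonucleotides in 10 mM Tris–HCl pH 8, 1 mM EDTA, 200 mM NaCl: 90°C 10 min, then slow cooling. Annealing checked on native gels. 5′-32P kinase labelling at 25°C. Incubation 2 h at 22°C in 50 mM Tris–HCl pH 8.0, 50 mM NaCl, with or without 1 mM DTT. Native 6% gels; phosphor-screen quantification for affinity.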

[4] = target: 35 bp Nick; test: EMSA, 35 bp DNA with nick; format: binding; conditions: read-out: Kd, 35 bp Nick, without DTT, 50 mM Tris–HCl pH 8.0, 50 mM NaCl, 2 h at 22°C
Summary of the method: as §1

[5] = target: 35 bp double-stranded DNA; test: EMSA, 35 bp ds DNA; format: binding; conditions: read-out: Kd, 35 bp ds, without DTT, 50 mM Tris–HCl pH 8.0, 50 mM NaCl, 2 h at 22°C, DNA 26 nM
[6] = target: 35 bp Gap; test: EMSA, 35 bp DNA with gap; format: binding; conditions: read-out: Kd, 35 bp Gap, without DTT, 50 mM Tris–HCl pH 8.0, 50 mM NaCl, 2 h at 22°C
Summary of the method: as §1

[7] = target: 35 bp ss; test: EMSA, 35 nt single-stranded DNA; format: binding; conditions: read-out: Kd, 35 bp ss, without DTT, 50 mM Tris–HCl pH 8.0, 50 mM NaCl, 2 h at 22°C
Summary of the method: as §1

[8] = ref [23]; cited from earlier work
[9] = test system: 146 bp double-stranded DNA; test: EMSA, 146 bp ds DNA; format: binding; conditions: DNA 26 nM, 2- to 128-fold molar excess of protein
Summary of the method: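 146 bp fragment made by PCR on a pUC(357.4) digest template and 5′-end labelled with 32P-ATP/T4 polynucleotide kinase at 37°C. Protein fragments incubated with labelled DNA for 2 h at 22°C in 50 mM Tris–HCl pH 8.0, 1 mM EDTA, 1 mM AEBSF, 1 mM DTT, 50 mM NaCl, 0.1% triton X-100. Resolved on pre-run 6% native polyacrylamide (29:1) in 0.5× TEG at 70 V. Complexes detected by autoradiography of dried gels at –80°C.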

[10] = target: 35 bp mismatch GT; test: EMSA, 35 bp DNA with GT mismatch; format: binding; conditions: read-out: Kd, 35 bp mismatch GT, without DTT, 50 mM Tris–HCl pH 8.0, 50 mM NaCl, 2 h at 22°C
Summary of the method: as §1

[11] = target: 211 bp double-stranded DNA; test: EMSA, 211 bp ds DNA; format: binding; conditions: read-out: Kd, 211 bp ds, with 1 mM DTT, 50 mM Tris–HCl pH 8.0, 50 mM NaCl, 0.1% triton X-100, 2 h at 22°C, phosphor screen
Summary of the method: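 211 bp fragment PCR-amplified from a DraI/BamHI digest of pUC(357.4) and 5′-32P end-labelled with T4 kinase at 37°C. Binding ran 2 h at 22°C in Tris–HCl pH 8.0 buffer with EDTA, AEBSF, 1 mM DTT, 50 mM NaCl and 0.1% triton X-100. Gels were 6% native polyacrylamide in 0.5× TEG at 70 V. Dried gels went onto a phosphor screen, and radioactive signals were quantified for affinity.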

[12] = test system: H3 from calf thymus; test: GST-pulldown, binding to histone H3; conditions: calf thymus H3, immunoblotting after elution from beads; data not shown
[13] = test system: DNA; test: surface plasmon resonance, DNA binding; conditions: versus wild-type ScRad9[754–931]; data not shown

B1: GST-ScRad9[750–917]: Rad9 construction reported by two different groups; stability by NMR tested here (protein, UniProt P14737 750-917, looked up, fragment)
chain: ETGSGKDSKEQSYVFPEGIRTADNSFLSKDDIIFGNAVWCQYTWNYKFYPGILLEVDTNQDGCWIYFETGRSLTKDEDIYYLDIRIGDAVTFDGNEYVVVGLECRSHDLNIIRCIRGYDTVHLKKKNASGLLGKRTLIKALSSISLDLSEWAKRAKIILEDNEKNKGD
modifications: GST tag
- capture of histone H3 [1]: capture of histone H3
- NMR signal lost ([2]; after 2.5 h at 30°C): 40%

B2: ScRad9[754–947]: fragment 754–947 of Saccharomyces cerevisiae Rad9, tandem tudor domain (protein)
chain: GKDSKEQSYVFPEGIRTADNSFLSKDDIIFGNAVWCQYTWNYKFYPGILLEVDTNQDGCWIYFETGRSLTKDEDIYYLDIRIGDAVTFDGNEYVVVGLECRSHDLNIIRCIRGYDTVHLKKKNASGLLGKRTLIKALSSISLDLSEWAKRAKIILEDNEKNKGDAYRYLRHPIRGRKSMTNVLSPKKHTDDEKD
- effect of biotin on affinity for the oligonucleotide ([3]; 35 bp ds, biotinylated at one or two 3′-OH ends, no streptavidin): does not modify the affinity
- Kd ([3]; read-out: Kd, 35 bp ds with a 3′ terminal biotin, EMSA, with 1 mM DTT, 50 mM Tris–HCl pH 8.0, 50 mM NaCl, 2 h at 22°C): 830 ± 50 nM
- Kd [4]: 620 ± 60 nM
- Kd [5]: 960 ± 80 nM
- Kd [6]: 960 ± 130 nM
- Kd [7]: 2500 ± 180 nM
- heat transition midpoint [8]: 52 °C
- interaction with 146 bp ds DNA by gel retardation [9]: forms complexes
- Kd [10]: 890 ± 70 nM
- Kd [11]: 500 ± 70 nM
- fraction of fragment aggregated ([2]; after three days at 0.2 mM and 30°C, MES 50 mM, NaCl 50 mM, 2 mM TCEP, pH 6): 50%

B3: GST-ScRad9[754–947]: GST fusion of ScRad9[754–947] (protein)
chain: B2 chain
modifications: left off: GST, end not stated, kept
- H3 captured in GST-pull-down [12]: not together

B4: ScRad9[754–931,C789A,C812S,C853S] (protein, UniProt P14737 754-931, looked up, variant C789A C812S C853S)
chain: GKDSKEQSYVFPEGIRTADNSFLSKDDIIFGNAVWAQYTWNYKFYPGILLEVDTNQDGSWIYFETGRSLTKDEDIYYLDIRIGDAVTFDGNEYVVVGLESRSHDLNIIRCIRGYDTVHLKKKNASGLLGKRTLIKALSSISLDLSEWAKRAKIILEDNEKNKGDAYRYLRHPIRGRKS
- DNA-binding capacity by surface plasmon resonance [13]: looses the DNA-binding capacity
- aggregation propensity / rate relative to ScRad9[754–947] [2]: 1.5 times faster
